Data on twelve compounds can be found in ChEMBL document CHEMBL1135632, “Synthesis and investigation of conformationally restricted analogues of lavendustin A as cytotoxic inhibitors of tubulin polymerization” (J Med Chem, 2002).

The structures appear in SMILES notation.

Data set [1] is filed under the species Homo sapiens. The data set is described as follows: Cytotoxicity against prostate DU-145. The following applies: DU-145, Prostate gland. In kind it is functional. The method in brief: (§1)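 NCI human cancer cell line screen. Compounds were tested from 10^-4 to 10^-8 M, and GI50 was taken as the concentration giving 50% growth inhibition. Agents whose mean graph midpoint across about 55 lines was 10 μM or less on the first determination were assayed a second time, with standard deviations calculated. Agents above 10 μM were not evaluated further.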

For data set [2], the species on record is Homo sapiens. Put plainly: Cytotoxicity against melanoma UACC-62. In kind it is functional. An outline of the steps:
as §1

The species entered for data set [3] is Homo sapiens. The data set is described as follows: Cytotoxicity against lung HOP-62. It counts as functional. An outline of the steps:
as §1

Data set [4] is filed under the species Homo sapiens. The data set is described as follows: Cytotoxicity against breast MDA-MB-435. It counts as functional. An outline of the steps: as §1
Data set [5] is filed under the species Homo sapiens. Put plainly: Cytotoxicity against ovarian OVCAR-3. In kind it is functional. An outline of the steps:
as §1

The nature of data set [6]: (§2) Cytotoxicity against leukemia CCRF-CEM. It counts as functional. The following applies: Homo sapiens. An outline of the steps: as §1
Data set [7] is filed under the species Homo sapiens. The data set is described as follows: Cytotoxicity against colon HCT116. In kind it is functional. The following applies: HCT-116. An outline of the steps:
as §1

The species entered for data set [8] is Homo sapiens. Put plainly: Cytotoxicity against CNS SF-539. The following applies: CNSSF-539. It counts as functional. The method in brief: as §1
Data set [9] is filed under the species Homo sapiens. Put plainly: Cytotoxicity against renal SN12C. It counts as functional. The method in brief:
as §1

The target of data set [10] is Tubulin (Bos taurus, UniProt Q6B856+Q862L2+Q862F3). Put plainly: Inhibition of tubulin polymerization at concentration 10 uM. In kind it is functional.
The nature of data set [11]: as §2. Particulars: human, CCRF-CEM leukemia cells. It counts as cell-based.
The target of data set [12] is Tubulin (Bos taurus). Put plainly: Inhibition of tubulin polymerization at concentration 10 uM.

As usually defined, the GI50 is the concentration at which growth is held to half of that of the control. The low end stands for greater sensitivity of the cells, the high end for lower sensitivity of the cells. A word on the IC50: it is the midpoint of a concentration-inhibition curve.

For the compound `CCCCCCNC(=O)c1cc(NCc2cc(O)ccc2O)ccc1O`, the GI50 in data set [1] turned out to be 15 µM; in [2] it was 12 µM; in data set [3], 19 µM; in [4], 15 µM; in data set [5], 4 µM; in [6], 0.56 µM. The GI50 in [7] was determined as 17 µM; in data set [8], 2.3 µM; in [9], 6.1 µM. In addition, in data set [10], the IC50 turned out to be 3.6 µM.
Turning to `O=C(NCCc1ccccc1)c1cc(NCc2cc(O)ccc2O)ccc1O`, the GI50 was 16 µM in data set [1]; 14 µM in data set [2]; 20 µM in [3]; 19 µM in [4]; 7.7 µM in data set [5]; 2.7 µM in data set [6]. For the same compound, the results for the GI50 in data set [7], in data set [8] and in [9] were 18 µM, 17 µM and 18 µM, respectively. In [10], this compound displayed an IC50 of 3.6 µM.
On to `Oc1ccc(O)c(CNc2ccc(O)c(/C=C/CCc3ccccc3)c2)c1`, for which the GI50 in data set [1] is 18.7 µM; in [2] it was 18 µM; in data set [3] it was 35.4 µM; in data set [4], 5.7 µM; in data set [5] it was 20.4 µM; in data set [6], 1.1 µM. Further, the concentration for 50% growth inhibition (GI50) in data set [7] is 30.4 µM; in data set [8] it was 16.3 µM; in data set [9], 21.4 µM. The compound also came in with an IC50 in [10] of 7.2 µM.
Turning to `COc1ccc(NCc2cc(O)ccc2O)c2c1C(=O)N(CCc1ccc(F)cc1)C2`, the concentration for 50% growth inhibition (GI50) in data set [1] stood at 16.1 µM; in data set [2], 19.1 µM; in [3], 31.4 µM; in data set [4], 14 µM; in [5], 8.4 µM; in [6] it was 3.4 µM. Further, the GI50 in [7] was 20.4 µM; in [8], 14.4 µM; in [9] it was 20.4 µM. This compound yielded a half-maximal inhibitory concentration (IC50) in [10] of 5.9 µM.
Take `O=c1oc2ccc(NCc3cc(O)ccc3O)cc2c(=O)n1CCc1ccc(F)cc1`: the GI50 in [1] is 17.7 µM; in data set [2] it was 7 µM; in [3], 17.2 µM; in data set [4], 4.9 µM; in data set [5] it was 2.8 µM; in data set [6] it was 0.78 µM. The concentration for 50% growth inhibition (GI50) in [7] turned out to be 4.2 µM; in [8] it was 5.1 µM; in data set [9] it was 6.6 µM. For the same compound, the IC50 in data set [10] turned out to be 6.8 µM.
Turning to `Oc1ccc(O)c(CNc2ccc(O)c(/C=C\CCc3ccccc3)c2)c1`, the GI50 in [1] is 34 µM; in data set [2] it was 15.9 µM; in [3], 20.5 µM; in data set [4], 17.1 µM; in data set [5], 21.9 µM; in [6], 0.7 µM. Further, the GI50 in data set [7] was 19.3 µM; in data set [8] it was 11.6 µM; in data set [9], 17.8 µM. This compound showed an IC50 in data set [10] of 3.7 µM.
As to `O=C1c2c(O)ccc(NCc3cc(O)ccc3O)c2CN1CCc1ccccc1`, the 50% growth inhibitory concentration (GI50) came to 14.5 µM in data set [1]; 10.1 µM in data set [2]; 26.8 µM in data set [3]; 14.8 µM in data set [4]; 6.2 µM in data set [5]; 2.3 µM in [6]. Also, the GI50 in data set [7] was 19.9 µM; in data set [8], 23.1 µM; in data set [9], 12.9 µM. In data set [10], the IC50 came out at 7.4 µM.
As to `O=c1oc2ccc(NCc3cc(O)ccc3O)cc2c(=O)n1CCc1ccccc1`, the GI50 was found to be 15.3 µM in data set [1]; 6 µM in data set [2]; 21.4 µM in data set [3]; 5.6 µM in data set [4]; 3.6 µM in data set [5]; 4.6 µM in [7]. In addition, the figures for the concentration for 50% growth inhibition (GI50) in [8], in data set [9] and in data set [11] were 8.9 µM, 9.6 µM and 1.3 µM, respectively. The IC50 in data set [10] is 8.3 µM.
As for `CCCCCCn1c(=O)oc2ccc(NCc3cc(O)ccc3O)cc2c1=O`, the GI50 amounted to 13.8 µM in data set [1]; 3.2 µM in data set [2]; 14.8 µM in data set [3]; 3.9 µM in data set [4]; 1.7 µM in data set [5]; 0.27 µM in data set [6]. Further, the GI50 in data set [7] amounted to 3.2 µM; in data set [8], 2.4 µM; in data set [9], 4.2 µM. The half-inhibitory concentration (IC50) in data set [10] is 6 µM.
Turning to `O=C1c2c(O)ccc(NCc3cc(O)ccc3O)c2CN1CCc1ccc(F)cc1`, the GI50 in [1] is 24.6 µM; in data set [2], 13.3 µM; in data set [3], 19.6 µM; in data set [4], 15.6 µM; in data set [5], 8.8 µM; in [6] it was 1.8 µM. Further, the GI50 in [7] amounted to 18.7 µM; in data set [8], 14.4 µM; in data set [9] it was 16 µM. Besides, in [10], the IC50 was 5.9 µM.
Compound `COc1ccc(NCc2cc(O)ccc2O)c2c1C(=O)N(CCc1ccccc1)C2` gave an IC50 in data set [12] of 9.5 µM. This lies in the single-digit micromolar range.
With `O=C(NCCc1ccc(F)cc1)c1cc(NCc2cc(O)ccc2O)ccc1O`, the GI50 in data set [1] is 0.27 µM; in data set [2], 0.41 µM; in data set [3] it was 0.28 µM; in data set [4] it was 0.047 µM; in [5] it was 0.15 µM; in data set [6], 0.22 µM. In addition, the GI50 in data set [7] is 0.33 µM; in data set [8], 0.32 µM; in [9], 0.58 µM. The compound also registered an IC50 in data set [10] of 4 µM.
